Source: PubChem
Rtt109 Vps75: inhibitors of C. albicans Rtt109/Vps75 HAT, primary screen, biochemical, ThioGlo CoA-SH fluorescence, plate reader. actives 0.16% (n = 330,000). Histone acetyltransferase RTT109 (Candida albicans (strain SC5314 / ATCC MYA-2876)), …. inhibition, % at 34.9 µM. purified Rtt109/Vps75, 4 h;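 active means inhibition of at least 50% in every replicate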
NR3A LBD binder: binders of NR3A ligand-binding domain, primary screen, biophysical, differential scanning fluorimetry, uHTS | Glutamate receptor ionotropic, NMDA 3A (GRIN3A) ligand-binding domain | NR3A LBD differential scanning fluorimetry, Tm shift; 0% = protein alone, 100% = glycine-bound protein | Tm shift relative to glycine control, % at 25 µM | actives 2.5% (n = 340,000) | AID 1259313, 2017;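 active means melting temperature shift of at least 10% of the positive control shift, at one fixed dose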
GASC-1 inh: inhibitors of GASC-1 histone demethylase, primary screen, biochemical, fluorescence, DELFIA europium. GST-JMJD2C(1-420) H3K9me3 demethylation. inhibition, % at 2.35 µM. actives 0.069% (n = 330,000). AID 2099, 2009;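 active means more than half of a compound's replicate wells show inhibition beyond 50%, single wells judged on their own value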;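 further: signal counts dimethyl H3K9 product captured on neutravidin plate; 0% = median of DMSO wells and 100% = 0.3 times that DMSO median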
Target sequence (Q9H3R0 1-420 limits assumed): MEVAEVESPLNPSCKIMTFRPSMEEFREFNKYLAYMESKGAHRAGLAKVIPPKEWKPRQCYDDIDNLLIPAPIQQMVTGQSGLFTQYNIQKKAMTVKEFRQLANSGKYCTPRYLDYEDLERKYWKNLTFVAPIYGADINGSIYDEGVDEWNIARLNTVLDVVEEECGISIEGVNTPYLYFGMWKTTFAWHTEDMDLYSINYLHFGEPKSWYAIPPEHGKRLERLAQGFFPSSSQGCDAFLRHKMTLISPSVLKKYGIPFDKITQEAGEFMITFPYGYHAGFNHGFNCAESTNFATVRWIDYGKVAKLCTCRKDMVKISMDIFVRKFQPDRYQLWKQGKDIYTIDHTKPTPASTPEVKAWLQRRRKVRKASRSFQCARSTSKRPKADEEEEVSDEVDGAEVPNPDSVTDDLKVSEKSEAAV
T cell modulator: modulators of CD8 T cell-vesicle binding, primary screen, mouse 2C CD8+ T cells, flow cytometry. 2C CD8+ T cell-vesicle binding; active compounds read low. response (vesicle binding), % at 7 µM. actives 0.068% (n = 330,000). AID 2052, 2009;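 active means response, share of CD8 T cells binding vesicles, and their 90th percentile fluorescence all below set limits, cut at about 80% in these data, passing the limit was not always enough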;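 further: values below 100% mean blocked vesicle binding to the CD8+ T cells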
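Assay system: 2C TCR transgenic mouse naive CD8+ T cells, MACS-purified | Read-out: CD8+ gate FL2 mean fluorescence as % of same-row positive control | Signal: High-throughput flow cytometry with anti-B7-1 and anti-CD8 staining | Timing: Binding step 1.5 h, 37 °C, antibody labelling 20 min, ice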
* hit, by the source's call; i = inactive; ? = inconclusive; . = no result given. Shown are actives, neighbours in structure and some others; about 2.8% of the full set was active somewhere.

SMILES	Rtt109 Vps75	NR3A LBD binder	GASC-1 inh	T cell modulator
O=C(/C=C/c1ccccc1)NC(NC(=S)Nc1ccc(Cl)cc1)C(Cl)(Cl)Cl (stereo not given)	4	25*	-2	139
Cc1nc(Nc2ccccc2)sc1C(=O)c1ccccc1	0	-11	18	244
Cc1ccc(-c2c(C(=O)N/N=C/c3ccncc3)nnn2-c2nonc2N)cc1	3	1	3	362
CN(Cc1ccc(F)cc1)C(=O)c1cc(COc2ccc(-n3cncn3)cc2)on1	-15	3	4	400
Cc1ccc(S(=O)(=O)N(C)S(=O)(=O)c2ccc(C#N)cc2)cc1	.	.	6	197
C[C@H](CO)N1C[C@H](C)[C@@H](CN(C)S(=O)(=O)c2ccccc2)Oc2c(NC(=O)Nc3ccccc3)cccc2C1=O	-11	1	.	252
O=C(NCCc1ccccc1)c1ccc(-n2cnnn2)cc1	-6	-1	5	500
Cc1ccc(NN2C(=O)C=C(c3ccccc3)C2=O)cc1	.	-1	-14	.
COc1ccc(-c2noc(N(C)CC(=O)Nc3cccc(C(F)(F)F)c3)n2)cc1	4	10*	10	686
O=C(NCCCN1CCCC1)C1CCN(C(=O)c2cc3sccc3n2Cc2ccc(F)cc2)CC1	.	11*	-18	255
CCOC(=O)c1sc(NC(=O)c2cccs2)cc1C	-7	2	7	430
O=[N+]([O-])c1ccc2[nH]c(O)c(N=NC(=S)NCC3CCCO3)c2c1 (stereo not given)	-8	27*	-2	328
COc1ccc(-c2csc(/C(C#N)=C\c3ccc(OC)c([N+](=O)[O-])c3)n2)cc1	-2	33*	4	456
COc1ccc(N(C)S(=O)(=O)c2cccc(C(=O)N3CCN(c4cccc(C)c4C)CC3)c2)cc1	-3	3	.	.
O=C(Nc1ccc(OC(F)F)c(Cl)c1)c1cccc(OC(F)F)c1	10	34*	70	429
CCCOc1ccc(-c2csc(NC(=O)CN3C(=O)CCC3=O)n2)cc1	2	36*	5	416
OCCNC(=S)NCCc1ccccc1	-3	-2	-10	248
CCC(=O)Nc1ccc(Cl)c(NC(=S)NC(=O)c2cc3ccccc3o2)c1	2	25*	7	167
Cc1ccc(C)c(NC(=O)CCN2CCN(CCO)CC2)c1	15	4	-1	204
CC[C@]12C(=O)N(C)C[C@H]([C@@H]3C(=O)N(Cc4ccccc4)C(=O)[C@@H]31)N2C(=O)c1ccc(C(F)(F)F)cc1	.	6	.	.
CCCCNS(=O)(=O)c1ccc(NC(=O)Cc2ccccc2[N+](=O)[O-])cc1	53*	-12	-17	869
O=C(Nc1nc2ccccc2s1)C1CC(=O)N(c2ccc(Br)cc2)C1 (stereo not given)	15	16*	?	219
FC(F)(F)c1cccc(N2CCN(c3ccc4nnc(-c5ccccc5)n4n3)CC2)c1	-2	22*	-2	.
CCOC(=O)c1c(NC(=S)NC)sc2c1CC(C)(C)SC2	-5	-31	0	217
N#Cc1cnc(NCc2ccc(Cl)cc2Cl)nc1	6	0	-13	i
SMILES	Rtt109 Vps75	NR3A LBD binder	GASC-1 inh	T cell modulator
CCOC(=O)c1ccc(N2C(=O)c3n[nH]c(C)c3C2c2cccnc2)cc1 (stereo not given)	2	-2	-13	338
CCOc1cc(/C=C/c2ccc3cccc([N+](=O)[O-])c3n2)ccc1OCC(=O)N(C)C	16	-8	-6	296
CSc1ccccc1OCc1cc(C(=O)NCCN2CCCc3ccccc32)no1	14	12*	5	356
CCN1CCN(c2ccc(NC(=O)COc3ccc(Cl)cc3C)cc2)CC1	-3	2	-4	234
CCN1/C(=C\C(=S)Nc2ccccc2)Sc2ccccc21	10	9	10	276
C/C(=N\Nc1nc(N)cc(Cl)n1)c1ccc(F)cc1	3	1	-7	566
COc1ccc(NC(=S)NC(NC(=O)/C=C/c2ccccc2)C(Cl)(Cl)Cl)cc1 (stereo not given)	-8	5	3	182
CCCN(CCC)Cc1c(C(=O)N/N=C/c2c[nH]c3ccccc23)nnn1-c1nonc1N	1	22*	21	234
Cc1cnc(C(=O)OCC(=O)Nc2ccccc2[N+](=O)[O-])cn1	-12	11*	1	284
Cc1ccc2sc(NNC(=O)C3=COCCO3)nc2c1C	59*	1	4	283
Cc1ccc(-c2cc(C(=O)N/N=C/c3ccc(F)cc3)n[nH]2)o1	4	31*	-9	358
Cc1ccc(/C=N/NC(=O)c2nnn(-c3nonc3N)c2CSc2ccc(Cl)cc2)o1	1	21*	11	21
O=C(Nc1nccs1)C1CCN(S(=O)(=O)c2ccc3c(c2)OCCCO3)CC1	.	14*	1	597
CCCN(CCC)Cc1c(C(=O)N/N=C/c2ccc(Br)cc2)nnn1-c1nonc1N	11	22*	2	247
Cc1ccc2nc(C(Cl)(Cl)Cl)nc(N/N=C/c3ccc([N+](=O)[O-])cc3)c2c1	-17	-1	.	.
Cc1ccc(-n2nc3ccc(NC(=O)c4cccc([N+](=O)[O-])c4C)cc3n2)cc1	.	17*	-3	286
O=C1/C(=C/c2ccc(O)c(O)c2)SC(=S)N1Nc1ccccc1	36	16*	8	.
Cc1ccc(C)c(NC(=O)CN(C)C(=O)c2cccc(S(=O)(=O)N3CCN(Cc4ccccc4)CC3)c2)c1	17	17*	-1	228
Cc1cccc(/C=N/NC(=O)c2cc(-c3cccnc3)nc3c2c(C)nn3-c2ccccc2)c1	-7	24*	-4	222
CSc1cccc(NC(=O)CCCOc2ccc(Cl)cc2Cl)c1	-6	20*	-5	159
CC(C)OCCCNc1nc2c(cnn2C)c(=O)[nH]1	-2	2	.	.
CCN(CC)c1nc(Nc2ccccc2)nc(Oc2ccc(C(=O)OC)cc2)n1	14	14*	-1	297
Cc1cccc(C)c1NC(=O)CN1N=NC2C(=O)N(c3cccc(Cl)c3)C(=O)C21 (stereo not given)	-6	18*	-3	232
O=C(NNc1ccccc1[N+](=O)[O-])Nc1ccc(Cl)c(Cl)c1	-17	15*	-29	221
COc1ccc(C(=O)NCc2cnn(C)c2)cc1OC1CCN(C(C)C)CC1	-9	0	2	523
O=C1NC(=S)SC1=Cc1ccccc1Br	-5	-2	.	.
O=C(N/N=C/c1c[nH]c2ccccc12)c1cccc([N+](=O)[O-])c1	11	25*	2	242
COc1ccc(CCN=C(N)NS(=O)(=O)c2ccc3ccccc3c2)cc1	-4	18*	9	256
